Results: ChEMBL document CHEMBL1123801, “Synthesis and antifungal activity of new 1-vinylimidazoles” (1987)
In brackets after ≈: the same amount, converted by molar mass.

system: Trichophyton benhamiae; experiment: (§1) Minimum inhibitory concentration against Trichophyton asteroides; assay type: functional; conditions: not given
Method in brief: (§2)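 Broth microdilution in Sabouraud's glucose broth. Final inocula 1×10^5 cells/mL for the yeast (C. albicans) and 1×10^5 conidia/mL for the mold (A. fumigatus) and the dermatophyte (T. asteroides). MIC read as the fungistatic end point. Lowest value of duplicated experiments.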

| SMILES | MIC |
| --- | --- |
| C=C(c1cc(Cl)ccc1OC(C)C)n1ccnc1 | 0.1 µg/mL (≈ 0.381 µM) |
| CC(C)COc1ccccc1/C(=C/CN(C)C)n1ccnc1 | > 100 µg/mL |
| CC(C)COc1ccccc1/C(=C/CN(C)c1ccccc1)n1ccnc1 | 0.1 µg/mL (≈ 0.277 µM) |
| CCCCOc1ccccc1C(=C(C)C)n1ccnc1 | 0.1 µg/mL (≈ 0.37 µM) |
| CC(C)COc1ccccc1/C(=C\CN(C)C)n1ccnc1 | 6.3 µg/mL (≈ 21 µM) |
| C/C(CN(C)C)=C(\c1ccccc1OCC(C)C)n1ccnc1 | 0.8 µg/mL (≈ 2.55 µM) |
| C=C(c1ccccc1OCCC(C)C)n1ccnc1 | 0.1 µg/mL (≈ 0.39 µM) |

Results, then the compound that gave them:

| MIC | SMILES |
| --- | --- |
| 25 µg/mL (≈ 122 µM) | C=C(c1ccc(Cl)cc1)n1ccnc1 |
| 0.8 µg/mL (≈ 2.4 µM) | CC(C)COc1ccc(Cl)cc1/C(=C\CN(C)C)n1ccnc1 |
| 1.6 µg/mL (≈ 3.94 µM) | C=C(c1ccccc1N(Cc1ccc(Cl)cc1)C(=O)C(F)(F)F)n1ccnc1 |
| 0.1 µg/mL (≈ 0.361 µM) | C=C(c1cc(Cl)ccc1OCC(C)C)n1ccnc1 |
| 0.1 µg/mL (≈ 0.361 µM) | C/C=C(/c1cc(Cl)ccc1OCCC)n1ccnc1 |
| > 100 µg/mL | CCC(CC)=C(c1cc(Cl)ccc1OCc1ccc(Cl)cc1)n1cncn1 |
| 0.1 µg/mL (≈ 0.344 µM) | C=C(c1ccccc1OCCc1ccccc1)n1ccnc1 |
| 100 µg/mL (≈ 587 µM) | C=C(c1ccccc1)n1ccnc1 |
| 0.2 µg/mL (≈ 0.688 µM) | CCCOc1ccc(Cl)cc1C(=C(C)C)n1ccnc1 |

system: not listed separately; experiment: as §1; assay type: functional; conditions: Trichophyton benhamiae; method in brief: as §2

| SMILES | MIC |
| --- | --- |
| c1ccc(C(c2ccccc2)(n2ccnc2)n2ccnc2)cc1 | 0.8 µg/mL (≈ 2.66 µM) |
| C=C(c1ccccc1SCc1ccc(Cl)cc1)n1ccnc1 | 0.1 µg/mL (≈ 0.306 µM) |

Further lines, results first:

| MIC | SMILES |
| --- | --- |
| > 100 µg/mL | CC(c1ccccc1)(n1ccnc1)n1ccnc1 |
| > 100 µg/mL | c1ccc(C(n2ccnc2)n2ccnc2)cc1 |
| > 100 µg/mL | CC(c1ccc(Cl)cc1)(n1ccnc1)n1ccnc1 |

system: Candida albicans; experiment: Inhibition of pseudomycelium formation of Candida albicans.; assay type: functional; conditions: read-out: MEC
Method in brief: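 C. albicans KE-2 (clinical isolate), final inoculum 1×10^6 yeast cells/mL in EMEM with 20% calf serum. Compounds serially diluted by the microtiter dilution system used for MICs. After incubation, wells Giemsa-stained (5% in phosphate buffer) and examined microscopically. MEC (μg/mL) = lowest concentration preventing typical pseudomycelium formation. Lowest value of duplicated experiments.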

| SMILES | minimal effective concentration |
| --- | --- |
| C=C(c1ccc(Cl)cc1)n1ccnc1 | > 20 µg/mL |
| C=C(c1cc(Cl)ccc1OC(C)C)n1ccnc1 | 5 µg/mL |
| CC(C)COc1ccccc1/C(=C/CN(C)C)n1ccnc1 | 5 µg/mL |
| CC(C)COc1ccc(Cl)cc1/C(=C\CN(C)C)n1ccnc1 | 2.5 µg/mL |
| C=C(c1ccccc1N(Cc1ccc(Cl)cc1)C(=O)C(F)(F)F)n1ccnc1 | 20 µg/mL |
| C=C(c1cc(Cl)ccc1OCC(C)C)n1ccnc1 | 1.25 µg/mL |
| C/C=C(/c1cc(Cl)ccc1OCCC)n1ccnc1 | 0.63 µg/mL |
| CC(C)COc1ccccc1/C(=C/CN(C)c1ccccc1)n1ccnc1 | 5 µg/mL |
| CCCCOc1ccccc1C(=C(C)C)n1ccnc1 | 0.31 µg/mL |
| CCC(CC)=C(c1cc(Cl)ccc1OCc1ccc(Cl)cc1)n1cncn1 | 20 µg/mL |
| CC(C)COc1ccccc1/C(=C\CN(C)C)n1ccnc1 | 0.16 µg/mL |
| C=C(c1ccccc1OCCc1ccccc1)n1ccnc1 | 1.25 µg/mL |
| C/C(CN(C)C)=C(\c1ccccc1OCC(C)C)n1ccnc1 | 0.63 µg/mL |
| C=C(c1ccccc1)n1ccnc1 | > 20 µg/mL |
| CCCOc1ccc(Cl)cc1C(=C(C)C)n1ccnc1 | 0.31 µg/mL |
| C=C(c1ccccc1OCCC(C)C)n1ccnc1 | 0.63 µg/mL |

system: not listed separately; experiment: Minimum inhibitory concentration against Aspergillus fumigatus; assay type: functional, trichophyton asteroides; conditions: Trichophyton benhamiae; method in brief: as §2

| MIC | SMILES |
| --- | --- |
| > 100 µg/mL | CC(c1cccc(OCc2ccc(Cl)cc2)c1)(n1ccnc1)n1ccnc1 |

system: Aspergillus fumigatus; experiment: Minimum inhibitory concentration (MIC) against Aspergillus fumigatus; assay type: functional; conditions: not given; method in brief: as §2

| SMILES | MIC |
| --- | --- |
| c1ccc(C(c2ccccc2)(n2ccnc2)n2ccnc2)cc1 | > 100 µg/mL |
| C=C(c1cc(Cl)ccc1OC(C)C)n1ccnc1 | 0.8 µg/mL (≈ 3.04 µM) |
| CC(C)COc1ccccc1/C(=C/CN(C)C)n1ccnc1 | > 100 µg/mL |
| CC(C)COc1ccccc1/C(=C/CN(C)c1ccccc1)n1ccnc1 | 6.3 µg/mL (≈ 17.4 µM) |
| CCCCOc1ccccc1C(=C(C)C)n1ccnc1 | 1.6 µg/mL (≈ 5.92 µM) |
| CC(C)COc1ccccc1/C(=C\CN(C)C)n1ccnc1 | > 100 µg/mL |
| C=C(c1ccccc1SCc1ccc(Cl)cc1)n1ccnc1 | 0.8 µg/mL (≈ 2.45 µM) |
| C/C(CN(C)C)=C(\c1ccccc1OCC(C)C)n1ccnc1 | > 100 µg/mL |
| C=C(c1ccccc1OCCC(C)C)n1ccnc1 | 0.4 µg/mL (≈ 1.56 µM) |

The next lines start with the values.

| MIC | SMILES |
| --- | --- |
| > 100 µg/mL | CC(c1ccccc1)(n1ccnc1)n1ccnc1 |
| 100 µg/mL (≈ 489 µM) | C=C(c1ccc(Cl)cc1)n1ccnc1 |
| > 100 µg/mL | CC(C)COc1ccc(Cl)cc1/C(=C\CN(C)C)n1ccnc1 |
| 50 µg/mL (≈ 123 µM) | C=C(c1ccccc1N(Cc1ccc(Cl)cc1)C(=O)C(F)(F)F)n1ccnc1 |
| 0.8 µg/mL (≈ 2.89 µM) | C=C(c1cc(Cl)ccc1OCC(C)C)n1ccnc1 |
| 6.3 µg/mL (≈ 22.8 µM) | C/C=C(/c1cc(Cl)ccc1OCCC)n1ccnc1 |
| > 100 µg/mL | CCC(CC)=C(c1cc(Cl)ccc1OCc1ccc(Cl)cc1)n1cncn1 |
| 0.4 µg/mL (≈ 1.38 µM) | C=C(c1ccccc1OCCc1ccccc1)n1ccnc1 |
| > 100 µg/mL | c1ccc(C(n2ccnc2)n2ccnc2)cc1 |
| > 100 µg/mL | C=C(c1ccccc1)n1ccnc1 |
| 6.3 µg/mL (≈ 21.7 µM) | CCCOc1ccc(Cl)cc1C(=C(C)C)n1ccnc1 |
| > 100 µg/mL | CC(c1cccc(OCc2ccc(Cl)cc2)c1)(n1ccnc1)n1ccnc1 |
| > 100 µg/mL | CC(c1ccc(Cl)cc1)(n1ccnc1)n1ccnc1 |

system: Candida albicans; experiment: Minimum inhibitory concentration (MIC) against Candida albicans; assay type: functional; conditions: not given; method in brief: as §2

| SMILES | MIC |
| --- | --- |
| c1ccc(C(c2ccccc2)(n2ccnc2)n2ccnc2)cc1 | > 100 µg/mL |
| C=C(c1cc(Cl)ccc1OC(C)C)n1ccnc1 | 50 µg/mL (≈ 190 µM) |
| CC(C)COc1ccccc1/C(=C/CN(C)C)n1ccnc1 | > 100 µg/mL |
| CC(C)COc1ccccc1/C(=C/CN(C)c1ccccc1)n1ccnc1 | 12.5 µg/mL (≈ 34.6 µM) |
| CCCCOc1ccccc1C(=C(C)C)n1ccnc1 | 50 µg/mL (≈ 185 µM) |
| CC(C)COc1ccccc1/C(=C\CN(C)C)n1ccnc1 | > 100 µg/mL |
| C=C(c1ccccc1SCc1ccc(Cl)cc1)n1ccnc1 | 50 µg/mL (≈ 153 µM) |
| C/C(CN(C)C)=C(\c1ccccc1OCC(C)C)n1ccnc1 | > 100 µg/mL |
| C=C(c1ccccc1OCCC(C)C)n1ccnc1 | 25 µg/mL (≈ 97.5 µM) |

More lines, now with the values ahead:

| MIC | SMILES |
| --- | --- |
| > 100 µg/mL | CC(c1ccccc1)(n1ccnc1)n1ccnc1 |
| 100 µg/mL (≈ 489 µM) | C=C(c1ccc(Cl)cc1)n1ccnc1 |
| > 100 µg/mL | CC(C)COc1ccc(Cl)cc1/C(=C\CN(C)C)n1ccnc1 |
| 1.6 µg/mL (≈ 3.94 µM) | C=C(c1ccccc1N(Cc1ccc(Cl)cc1)C(=O)C(F)(F)F)n1ccnc1 |
| 50 µg/mL (≈ 181 µM) | C=C(c1cc(Cl)ccc1OCC(C)C)n1ccnc1 |
| 25 µg/mL (≈ 90.3 µM) | C/C=C(/c1cc(Cl)ccc1OCCC)n1ccnc1 |
| > 100 µg/mL | CCC(CC)=C(c1cc(Cl)ccc1OCc1ccc(Cl)cc1)n1cncn1 |
| 12.5 µg/mL (≈ 43 µM) | C=C(c1ccccc1OCCc1ccccc1)n1ccnc1 |
| > 100 µg/mL | c1ccc(C(n2ccnc2)n2ccnc2)cc1 |
| > 100 µg/mL | C=C(c1ccccc1)n1ccnc1 |
| 25 µg/mL (≈ 86 µM) | CCCOc1ccc(Cl)cc1C(=C(C)C)n1ccnc1 |
| > 100 µg/mL | CC(c1cccc(OCc2ccc(Cl)cc2)c1)(n1ccnc1)n1ccnc1 |
| > 100 µg/mL | CC(c1ccc(Cl)cc1)(n1ccnc1)n1ccnc1 |
